Measured values reported in ChEMBL document CHEMBL3351998, “Discovery of potent and specific dihydroisoxazole inhibitors of human transglutaminase 2” (J Med Chem, 2014).

Tests used:
[1] = target: T1, Coagulation factor XIII A chain (Homo sapiens) (UniProt P00488); experiment: Inhibition of human factor 13a using QEQVSPLSLLK peptide substrate assessed as Kinh/Ki ratio by GDH coupled assay
T1 sequence (whole entry): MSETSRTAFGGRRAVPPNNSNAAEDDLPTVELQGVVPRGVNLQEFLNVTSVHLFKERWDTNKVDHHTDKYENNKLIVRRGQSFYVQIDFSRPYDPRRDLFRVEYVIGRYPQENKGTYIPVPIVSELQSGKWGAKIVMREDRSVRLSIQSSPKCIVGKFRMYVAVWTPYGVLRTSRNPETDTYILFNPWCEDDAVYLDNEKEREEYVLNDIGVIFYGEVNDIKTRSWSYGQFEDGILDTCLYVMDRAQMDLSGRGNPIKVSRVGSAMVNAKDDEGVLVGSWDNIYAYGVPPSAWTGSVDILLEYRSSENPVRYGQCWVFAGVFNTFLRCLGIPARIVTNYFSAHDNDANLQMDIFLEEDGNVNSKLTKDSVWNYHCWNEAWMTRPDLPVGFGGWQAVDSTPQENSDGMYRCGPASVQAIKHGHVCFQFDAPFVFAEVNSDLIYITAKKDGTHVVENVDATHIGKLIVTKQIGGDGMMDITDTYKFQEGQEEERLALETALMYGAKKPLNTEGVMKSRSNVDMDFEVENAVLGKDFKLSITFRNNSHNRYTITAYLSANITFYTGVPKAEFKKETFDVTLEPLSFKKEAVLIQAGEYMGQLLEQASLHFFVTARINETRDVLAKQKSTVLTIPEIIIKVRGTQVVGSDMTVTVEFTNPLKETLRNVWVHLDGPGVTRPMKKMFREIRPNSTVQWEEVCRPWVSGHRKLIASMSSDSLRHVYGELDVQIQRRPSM

[2] = target: T2, Protein-glutamine gamma-glutamyltransferase K (Homo sapiens) (UniProt P22735); experiment: Inhibition of human transglutaminase 1 using ((benzyloxy)carbonyl)-L-glutaminyl-L-serine peptide substrate assessed as Kinh/Ki ratio by GDH coupled assay
T2 sequence (whole entry): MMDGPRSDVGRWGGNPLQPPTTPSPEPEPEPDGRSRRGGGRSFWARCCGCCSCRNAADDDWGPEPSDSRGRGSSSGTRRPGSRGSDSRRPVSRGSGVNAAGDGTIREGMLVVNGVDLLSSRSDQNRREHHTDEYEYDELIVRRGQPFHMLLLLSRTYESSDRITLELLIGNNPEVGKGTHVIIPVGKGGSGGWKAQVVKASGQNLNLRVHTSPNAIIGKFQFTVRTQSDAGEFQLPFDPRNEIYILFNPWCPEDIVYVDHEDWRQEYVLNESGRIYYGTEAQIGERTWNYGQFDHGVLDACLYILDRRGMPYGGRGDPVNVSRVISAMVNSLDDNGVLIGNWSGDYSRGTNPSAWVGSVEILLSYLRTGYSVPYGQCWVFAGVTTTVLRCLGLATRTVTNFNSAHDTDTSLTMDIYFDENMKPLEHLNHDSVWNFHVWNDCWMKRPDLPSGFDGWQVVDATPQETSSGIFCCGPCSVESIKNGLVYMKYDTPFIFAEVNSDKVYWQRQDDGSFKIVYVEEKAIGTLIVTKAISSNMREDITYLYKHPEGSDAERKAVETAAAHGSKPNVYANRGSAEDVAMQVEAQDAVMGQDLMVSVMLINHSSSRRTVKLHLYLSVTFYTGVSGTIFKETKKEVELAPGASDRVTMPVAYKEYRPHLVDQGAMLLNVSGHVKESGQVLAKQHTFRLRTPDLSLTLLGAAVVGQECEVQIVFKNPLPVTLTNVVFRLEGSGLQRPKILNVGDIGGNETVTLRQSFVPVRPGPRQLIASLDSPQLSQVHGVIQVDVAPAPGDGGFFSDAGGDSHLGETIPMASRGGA
Method in brief: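 Recombinant His-tagged human TG1 from E. coli Rosetta 2 pLysS, final ~0.37 μM, in 200 mM MOPS pH 7.2, 5 mM CaCl2, 10 mM α-ketoglutarate, 300 μM NADH, 36 U/mL GDH. Z-Gln-Ser at 20/40 mM. Inhibitors typically at 100/33.3/11.1/3.7 μM (1% DMSO), added after ≥5 min enzyme pre-equilibration. NADH loss read at 340 nm; progress curves fitted to exponential decay, kinh/Ki from irreversible model.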

[3] = target: T3, Protein-glutamine gamma-glutamyltransferase 2 (Mus musculus) (UniProt P21981); experiment: Inhibition of mouse transglutaminase 2 using ((benzyloxy)carbony l)-L-glutaminylglycine peptide substrate assessed as Kinh/Ki ratio by GDH coupled assay
T3 sequence (whole entry): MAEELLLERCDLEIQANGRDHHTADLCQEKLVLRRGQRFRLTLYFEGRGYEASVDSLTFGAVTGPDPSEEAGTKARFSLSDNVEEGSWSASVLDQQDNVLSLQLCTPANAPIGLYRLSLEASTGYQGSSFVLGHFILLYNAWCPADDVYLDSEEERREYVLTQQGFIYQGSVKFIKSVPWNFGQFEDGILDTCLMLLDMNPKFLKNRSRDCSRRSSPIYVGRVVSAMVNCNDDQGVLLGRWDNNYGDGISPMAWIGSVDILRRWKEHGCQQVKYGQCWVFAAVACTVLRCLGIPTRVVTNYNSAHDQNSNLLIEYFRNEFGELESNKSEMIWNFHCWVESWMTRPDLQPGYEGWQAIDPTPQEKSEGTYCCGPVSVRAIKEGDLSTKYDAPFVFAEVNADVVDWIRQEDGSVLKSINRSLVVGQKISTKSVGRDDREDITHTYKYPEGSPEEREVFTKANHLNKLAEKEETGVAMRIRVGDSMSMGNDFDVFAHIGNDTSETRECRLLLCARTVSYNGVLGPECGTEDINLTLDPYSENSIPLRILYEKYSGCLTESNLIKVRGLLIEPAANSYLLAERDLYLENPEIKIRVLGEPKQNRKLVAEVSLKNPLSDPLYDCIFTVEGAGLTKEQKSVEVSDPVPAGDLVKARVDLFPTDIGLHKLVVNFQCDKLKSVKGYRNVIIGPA
Method in brief: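 Human TG2 (V224G variant) or codon-optimized murine TG2, E. coli-expressed, final ~0.34 and 0.22 μM respectively. Buffer: 200 mM MOPS pH 7.2, 5 mM CaCl2, 10 mM α-ketoglutarate, 300 μM NADH, 36 U/mL bovine GDH. Z-Gln-Gly at 10/20 mM. Inhibitors typically at 100/33.3/11.1/3.7 μM, 1% DMSO, added after ≥5 min pre-equilibration. A340 progress curves fitted to exponential decay; kinh/Ki from irreversible inhibition model.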

[4] = Half life in CD-1 mouse at 50 mg/kg, po; format: ADME, organism-based; design: dose 50 mg/kg, route oral; conditions: in vivo
Method in brief: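 Male CD-1 mice (6−8 weeks, cohorts of five) fasted ~6 h, then gavaged (10 μL/g) with inhibitor mixtures at 50 mg/kg each compound. Vehicle: 25 mg/mL per compound in 1 M HCl/10% Tween-80/25% ethanol, diluted 5-fold into 0.94% methylcellulose in 250 mM trisodium citrate. Blood sampled at 5, 20 (saphenous) and 60 min (cardiac). Plasma quantified by LC-MS (ESI-QTOF) against standard curves.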

In the case of `O=C(N[C@@H]1C[C@@H](C(=O)NC[C@@H]2CC(Br)=NO2)N(C(=O)OCc2cnc3ccccc3c2)C1)c1cccnc1`, the Ratio [1] is reported as 10.6, the Ratio [2] is reported as 20 and the Ratio [3] is reported as 0.68. The half-life [4] was 15 min.

With `O=C(NC[C@@H]1CC(Br)=NO1)[C@@H]1CCCN1C(=O)OCc1cnc2ccccc2c1` the Ratio [1] was 8.3, the Ratio [2] was 13.2 and the Ratio [3] was 0.5. For the same compound, the half-life [4] was 15 min.

For `O=C(NC[C@@H]1CC(Br)=NO1)[C@@H]1C[C@@H](c2ccccc2)CN1C(=O)OCc1cnc2ccccc2c1`, the Ratio [1] was 25.4, the Ratio [2] was 66.3 and the Ratio [3] was 1.5. The half-life [4] was 15 min.

With `O=C(NC[C@@H]1CC(Br)=NO1)[C@@H]1C[C@@H](OCc2ccccc2)CN1C(=O)OCc1cnc2ccccc2c1` the Ratio [1] was 15.5, the Ratio [2] was 5.8 and the Ratio [3] was 0.5. It also gave a half-life [4] of 15 min.

`O=C(NC[C@@H]1CC(Br)=NO1)[C@@H]1C[C@@H](c2ccc(O)cc2)CN1C(=O)OCc1cnc2ccccc2c1` showed a Ratio [1] of 38.7, a Ratio [2] of 90.7 and a Ratio [3] of 1.4. For the same compound, the half-life [4] was 15 min.

Work on `O=C(NC[C@@H]1CC(Br)=NO1)[C@@H]1C[C@H](F)CN1C(=O)OCc1cnc2ccccc2c1` yielded a Ratio [1] of 7, a Ratio [2] of 6 and a Ratio [3] of 0.43. It also gave a half-life [4] of 15 min.

Compound `O=C(NC[C@@H]1CC(Br)=NO1)[C@@H]1C[C@@H](O)CN1C(=O)OCc1cnc2ccccc2c1` has a Ratio [1] of 11.1, a Ratio [2] of 4.8 and a Ratio [3] of 0.5. It also gave a half-life [4] of 15 min.

`O=C(N[C@@H]1C[C@@H](C(=O)NC[C@@H]2CC(Br)=NO2)N(C(=O)OCc2cnc3ccccc3c2)C1)c1ccc(O)cc1` gave a Ratio [1] of 9.4, a Ratio [2] of 31.3 and a Ratio [3] of 1.3. For the same compound, the half-life [4] was 15 min.
